Experimental data published in ChEMBL document CHEMBL1144850, “Combretastatin dinitrogen-substituted stilbene analogues as tubulin-binding and vascular-disrupting agents” (J Nat Prod, 2008).

How the values were obtained:
SF-268 = test: Cytotoxicity against human SF268 cells after 48 hrs by SRB assay; assay type: functional
How it was run: (§1)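 Cells grown in RPMI1640 with 5% fetal bovine serum were seeded and incubated 24 h, then exposed to serial dilutions for 48 h. Plates were fixed with trichloroacetic acid, stained with sulforhodamine B and read by plate reader. GI50 is the concentration giving a 50% reduction in net protein increase, calculated from optical density data.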

NCI-H460 = test: Cytotoxicity against human NCIH460 cells after 48 hrs by SRB assay; assay type: functional; how it was run: as §1
MCF7 = test: Cytotoxicity against human MCF7 cells after 48 hrs by SRB assay; assay type: functional; how it was run: as §1
KM-20L2 = test: Cytotoxicity against human KM20L2 cells after 48 hrs by SRB assay; assay type: functional; how it was run: as §1
[1] = Inhibition of calf tubulin polymerization; set-up: species or system Bos taurus
How it was run: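 Tubulin purified from calf brain; polymerization followed turbidimetrically at 350 nm. IC50 obtained from the data by nonlinear regression.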

BXPC-3 = test: Cytotoxicity against human BXPC3 cells after 48 hrs by SRB assay; assay type: functional; how it was run: as §1
DU-145 = test: Cytotoxicity against human DU145 cells after 48 hrs by SRB assay; assay type: functional; how it was run: as §1
[2] = Cytotoxicity against mouse MHEC5-T cells after 1 hr by MTT assay; assay type: functional, cell-based
How it was run: (§2)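 Mouse heart endothelioma MHEC5-T cells exposed to serial dilutions of compound; viability read by MTT reduction after incubation at 37 °C for 1 h or 5 days exposure. IC50 = concentration reducing viability by 50% versus untreated control.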

[3] = Cytotoxicity against mouse MHEC5-T cells after 5 days by MTT assay; assay type: functional, cell-based; details: 120 h; how it was run: as §2
Mus musculus [4] = test: Reduction of blood flow to tumor in MHEC5-T xenografted SCID mouse at 10 mg/kg, ip after 24 hrs; assay type: functional; set-up: scale not given: the % may be the effect or the level left; details: route intraperitoneal
How it was run: (§3)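 SCID mice bearing flank MHEC5-T tumours (cultured cells injected into right flank), dosed ip at 10 or 100 mg/kg once tumours reached 300 mm3 without necrosis. At 24 h, diluted fluorescent microbeads (1:6 in saline) injected iv via tail vein; mice killed 3 min later. 8 µm cryosections of tumour and normal organs imaged by fluorescence microscopy; three sections from three tumours per group; vehicle controls.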

Mus musculus [5] = test: Reduction of blood flow to tumor in MHEC5-T xenografted SCID mouse at 100 mg/kg, ip after 24 hrs; assay type: functional; set-up: scale not given: the % may be the effect or the level left; details: route intraperitoneal; how it was run: as §3
P388 = test: Growth inhibition of mouse P388 cells; assay type: functional; details: read-out: ED50 (the source's name)

IC50 [1] [nM] | Structure (SMILES) | GI50 (SF-268; Homo sapiens, SF-268, 48 h) [nM] | GI50 (NCI-H460; Homo sapiens, NCI-H460, 48 h) [nM] | GI50 (MCF7; Homo sapiens, MCF7, 48 h) [nM] | GI50 (KM-20L2; Homo sapiens, KM-20L2, 48 h) [nM] | GI50 (BXPC-3; Homo sapiens, BXPC-3, 48 h) [nM] | GI50 (DU-145; Homo sapiens, DU-145, 48 h) [nM] | GI50 (SF-268) [nM] | GI50 (NCI-H460) [nM] | GI50 (MCF7) [nM] | IC50 [2] [nM] | GI50 (KM-20L2) [nM] | GI50 (BXPC-3) [nM] | GI50 (DU-145) [nM] | IC50 [3] [nM] | Activity (Mus musculus [4]) [%] | Activity (Mus musculus [5]) [%] | EC50 (P388) [nM]
> 40000 | COc1cc([N+](=O)[O-])c(/C=C\c2cc(OC)c(OC)c(OC)c2)cc1N | 2800 | 2500 | 2600 | 3500 | 2700 | 3300 | – | – | – | – | – | – | – | – | – | – | –
> 40000 | COc1cc([N+](=O)[O-])c(/C=C\c2cc(OC)c(OC)c(OC)c2)cc1[N+](=O)[O-] | 2800 | 3500 | 2300 | 4600 | 3600 | 5500 | – | – | – | – | – | – | – | – | – | – | –
> 40000 | COc1cc(/C=C/c2cc([N+](=O)[O-])c(OC)c([N+](=O)[O-])c2)cc(OC)c1OC | > 10000 | > 10000 | > 10000 | > 10000 | > 10000 | > 10000 | – | – | – | – | – | – | – | – | – | – | –
31000 | COc1cc(N)c(/C=C\c2cc(OC)c(OC)c(OC)c2)cc1[N+](=O)[O-] | – | – | – | – | – | – | 2600 | 3600 | 2600 | 37700 | 3500 | 3200 | 3600 | > 1400 | 0 | 0 | –
> 40000 | COc1cc([N+](=O)[O-])c(/C=C/c2cc(OC)c(OC)c(OC)c2)cc1[N+](=O)[O-] | 1700 | > 10000 | 2500 | > 10000 | > 10000 | > 10000 | – | – | – | – | – | – | – | – | – | – | –
– | COc1cc(N)c(/C=C\c2cc(OC)c(OC)c(OC)c2)cc1[N+](=O)[O-].Cl | – | 4300 | 1500 | – | – | 3500 | 1200 | – | – | – | 980 | 1200 | – | – | 0 | 13.7 | 6600
7400 | COc1cc(/C=C\c2cc([N+](=O)[O-])c(OC)c([N+](=O)[O-])c2)cc(OC)c1OC | 680 | 370 | 410 | 520 | 790 | 260 | – | – | – | – | – | – | – | – | – | – | –
– | COc1cc(/C=C\c2cc(N)c(OC)c(N)c2)cc(OC)c1OC | 1500 | 2400 | 1500 | 1100 | 1500 | 2100 | – | – | – | – | – | – | – | – | 3.1 | 4.6 | 5200
14100 | COc1cc(N)c(/C=C\c2cc(OC)c(OC)c(OC)c2)cc1N | 550 | 380 | 610 | 440 | 1000 | 330 | – | – | – | – | – | – | – | – | – | – | –
– | COc1cc(/C=C\c2ccc(OC)c(OP(=O)([O-])[O-])c2OP(=O)([O-])[O-])cc(OC)c1OC.[Na+].[Na+].[Na+].[Na+] | – | – | – | – | – | – | – | – | – | 3200 | – | – | – | 4.6 | 70 | 99 | < 10
– | COc1ccc(/C=C\c2cc(OC)c(OC)c(OC)c2)cc1O [COMBRETASTATIN A4] | – | 0.6 | – | 340 | 390 | 0.8 | – | – | – | – | – | – | – | – | – | – | –
1900 | COc1ccc(/C=C\c2cc(OC)c(OC)c(OC)c2)c(O)c1O [COMBRETASTATIN A-1] | – | 740 | – | 61 | 4400 | 170 | – | – | – | – | – | – | – | – | – | – | –
– | COc1ccc(/C=C\c2cc(OC)c(OC)c(OC)c2)cc1OP(=O)([O-])[O-].[Na+].[Na+] [FOSBRETABULIN DISODIUM] | – | – | – | – | – | – | – | – | – | 800 | – | – | – | 2 | 10 | 88 | 0.4

Structure (SMILES) | IC50 [1] [nM] | GI50 (SF-268; Homo sapiens, SF-268, 48 h) [nM] | GI50 (NCI-H460; Homo sapiens, NCI-H460, 48 h) [nM] | GI50 (MCF7; Homo sapiens, MCF7, 48 h) [nM] | GI50 (KM-20L2; Homo sapiens, KM-20L2, 48 h) [nM] | GI50 (BXPC-3; Homo sapiens, BXPC-3, 48 h) [nM] | GI50 (DU-145; Homo sapiens, DU-145, 48 h) [nM] | GI50 (SF-268) [nM] | GI50 (NCI-H460) [nM] | GI50 (MCF7) [nM] | IC50 [2] [nM] | GI50 (KM-20L2) [nM] | GI50 (BXPC-3) [nM] | GI50 (DU-145) [nM] | IC50 [3] [nM] | Activity (Mus musculus [4]) [%] | Activity (Mus musculus [5]) [%] | EC50 (P388) [nM]
COc1cc(/C=C\c2ccc(OC)c([N+](=O)[O-])c2[N+](=O)[O-])cc(OC)c1OC | > 40000 | 2500 | 370 | 2300 | 330 | 2100 | 200 | – | – | – | – | – | – | – | – | – | – | –
COc1ccc(/C=C\c2cc(OC)c(OC)c(OC)c2)c(N)c1N [listing 1 of 2 here] | 2800 | – | – | – | – | – | – | 8.3 | 18 | 6.2 | 2400 | 25 | 7.9 | 18 | 4.3 | 40 | – | –
COc1cc(/C=C/c2ccc(OC)c([N+](=O)[O-])c2[N+](=O)[O-])cc(OC)c1OC | > 40000 | > 10000 | > 10000 | > 10000 | > 10000 | > 10000 | > 10000 | – | – | – | – | – | – | – | – | – | – | –
COc1cc(/C=C\c2cc(N)c(OC)c(N)c2)cc(OC)c1OC.Cl.Cl | > 40000 | – | – | – | – | – | – | – | – | – | > 44800 | – | – | – | > 1400 | 0 | 6 | –
COc1cc(/C=C\c2cc(NC(=O)[C@@H](N)CO)c(OC)c(NC(=O)[C@@H](N)CO)c2)cc(OC)c1OC | > 40000 | – | – | – | – | – | – | – | – | – | – | – | – | – | – | – | – | –
COc1ccc(/C=C\c2cc(OC)c(OC)c(OC)c2)c(N)c1N [listing 2 of 2 here] | 1800 | 11 | 9 | 11 | 19 | 14 | 12 | – | – | – | – | – | – | – | – | – | – | –
